Assay results: ChEMBL document CHEMBL4020840, “Synthesis and Biological Evaluation of Selenium-Containing 4-Anilinoquinazoline Derivatives as Novel Antimitotic Agents” (J Med Chem, 2018)
Calls of active or inactive are those of the source. The rule behind the calls is not given here.

What was measured:
MCF7 = experiment: Induction of morphological changes in human MCF7 cells at 2 to 8 nM after 48 hrs by confocal microscopic method; type: functional, cell-based
Method in brief: (§1)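 Human cancer cells were treated at the indicated concentrations, or 0.01% DMSO vehicle, for 48 h. Cells were then fixed and their morphology was examined by microscopy with a 20× objective.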

HeLa [1] = experiment: Induction of morphological changes in human HeLa cells at 2 to 8 nM after 48 hrs by confocal microscopic method; type: functional, cell-based; method in brief: as §1
MGC-803 = experiment: Induction of morphological changes in human MGC803 cells at 2 to 8 nM after 48 hrs by confocal microscopic method; type: functional, cell-based; method in brief: as §1
A549 [2] = experiment: Induction of ROS generation in human A549 cells at 2 to 8 nM after 12 hrs by DCFH-DA staining based fluorescence microscopic method; type: functional, cell-based
Method in brief: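 A549 plated at 3 × 10⁵ cells/well and grown 24 h, then exposed to compound (2, 4, 8 nM) for 12 h. Loaded with DCFH-DA in fresh medium at 37 °C for 30 min and washed three times with PBS. DCF fluorescence read at excitation 488 and emission 525 nm. Images taken after Hoechst 33342 nuclear staining.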

Sus scrofa = species on record: Sus scrofa; experiment: Inhibition of porcine brain tubulin polymerization measured every 60 secs for 90 mins by DAPI staining based fluorescence assay
Method in brief: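 Purified tubulin was tested in a kit assay. Final buffer: 80 mM PIPES sesquisodium (pH 6.9), 2.0 mM MgCl₂, 0.5 mM EGTA, 1 mM GTP, 10.2% glycerol. Compound (0.1–10 μM) was prewarmed at 37 °C for 1 min before tubulin was added. DAPI reporter fluorescence (ex 340 / em 410 nm) was read every 60 s for 90 min. Area under the curve gave percent inhibition versus control and the IC50.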

A549 [3] = experiment: Disruption of microtubule network in human A549 cells at 2 nM after 12 hrs by Hoechst 33342 staining based laser scanning confocal microscopic method; type: cell-based
Method in brief: (§2)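 A549 and HeLa cells at 3 × 10⁵ per confocal dish, grown 24 h, then exposed to compound (2, 4 or 8 nM) or 0.01% DMSO for 12 h. Fixed in 4% paraformaldehyde at 37 °C for 15 min, permeabilised with 0.5% Triton X-100, blocked with 10% goat serum. Stained with mouse anti-tubulin at 4 °C overnight, then Alexa-Fluor 488 secondary; Hoechst 33342 nuclear stain; confocal imaging.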

A549 [4] = experiment: Disruption of microtubule network in human A549 cells at 4 to 8 nM after 12 hrs by Hoechst 33342 staining based laser scanning confocal microscopic method; type: cell-based; method in brief: as §2
HeLa [5] = experiment: Disruption of microtubule network in human HeLa cells at 2 nM after 12 hrs by Hoechst 33342 staining based laser scanning confocal microscopic method; type: cell-based; method in brief: as §2
HeLa [6] = experiment: Disruption of microtubule network in human HeLa cells at 4 to 8 nM after 12 hrs by Hoechst 33342 staining based laser scanning confocal microscopic method; type: cell-based; method in brief: as §2
A549 [7] = experiment: Cell cycle arrest in human A549 cells assessed as accumulation at G2/M phase up to 24 hrs by propidium iodide staining based flow cytometry; type: functional
Method in brief: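 A549 seeded in six-well plates at 3 × 10⁵ cells/well and treated for 12 or 24 h; vehicle 0.01% DMSO. Cells fixed overnight in ice-cold 70% ethanol, treated with RNase A at 37 °C for 30 min, then stained with PI at 4 °C for 30 min. About 10 000 events acquired by flow cytometry at 488 nm; three experiments.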

A549 [8] = experiment: Induction of apoptosis in human A549 cells assessed as upregulation of Bax level at 2 to 4 nM after 24 to 48 hrs by Western blot method; type: functional, cell-based
Method in brief: (§3)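 A549 seeded in 60 mm dishes at 5 × 10⁵ cells and treated for 24 or 48 h. Lysed in RIPA buffer on ice for 30 min and spun at 12 500g. Protein measured by BCA; 40 μg run on 8−12% SDS−PAGE and moved to nitrocellulose. Blocked in 5% milk, primary antibodies at 4 °C overnight, HRP secondary 2 h, ECL detection.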

A549 [9] = experiment: Induction of apoptosis in human A549 cells assessed as upregulation of Bad level at 2 to 4 nM after 24 to 48 hrs by Western blot method; type: functional, cell-based; method in brief: as §3
A549 [10] = experiment: Induction of apoptosis in human A549 cells assessed as downregulation of Bcl2 level at 2 to 4 nM after 24 to 48 hrs by Western blot method; type: functional, cell-based; method in brief: as §3
A549 [11] = experiment: Induction of mitochondrial membrane disruption in human A549 cells at 2 to 8 nM after 48 hrs by JC1/Hoechst 33342 staining based flow cytometry; type: functional, cell-based
A549 [12] = experiment: Antimigratory activity against human A549 cells assessed as suppression of wound healing at 4 nM after 24 hrs by phase contrast microscopic method; type: functional, cell-based
Method in brief: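 Scratch wound assay: A549 plated at 5 × 10⁴ cells/dish and grown 24 h before scraping with a 10 μL tip. Medium then swapped to serum-free DMEM containing compound (4 nM) for 24 h. After a PBS wash, wound images taken at 0 and 24 h; at least three independent experiments.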

SMILES: C[Se]c1ccc(N(C)c2nc(C)nc3ccccc23)cc1
- Activity (MCF7): Active
- Activity (HeLa [1]): Active
- Activity (MGC-803): Active
- Activity (A549 [2]): Active
- inhibition (Sus scrofa): Dose-dependent effect
- Activity (A549 [3]): inactive
- Activity (A549 [4]): Active
- Activity (HeLa [5]): inactive
- Activity (HeLa [6]): Active
- Activity (A549 [7]): Dose-dependent effect
- Activity (A549 [8]): Active
- Activity (A549 [9]): Active
- Activity (A549 [10]): Active
- Activity (A549 [11]): Active
- Activity (A549 [12]): Active
